These results are taken from ChEMBL document CHEMBL3351231, “Structure and antimicrobial activity of phloroglucinol derivatives from Achyrocline satureioides” (2015).

≈ marks a conversion by molar mass, not a printed value.

In assay [1] the test system is Escherichia coli. Description: Antimicrobial activity against Escherichia coli ATCC 35218 after 24 hrs by broth microdilution method. It counts as functional. The settings on record: ATCC 35218, 24 h. The procedure, abridged: (§1)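 Strains kept at −80 °C in BHI broth with 20% glycerol and revived on BHI at 37 °C overnight. NCCLS standard broth microdilution with 1:2 serial dilutions from 1 to 128 μM and an inoculum of 1 × 10⁵ CFU/mL. Ampicillin and kanamycin served as controls.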
(In general: Dilution methods test growth across graded concentrations, often in twofold steps.)

Assay [2] deals with Staphylococcus aureus. Description: Antimicrobial activity against methicillin-resistant and vancomycin-intermediate Staphylococcus aureus NRS402 after 24 hrs by broth microdilution method. The settings on record: NRS402, 24 h. It is filed as functional. In outline: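 Broth microdilution per NCCLS standard; strain stored at -80 °C in BHI broth with 20% glycerol, revived on BHI at 37 °C overnight. […] Ampicillin and kanamycin included as controls.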

Assay [3] deals with Enterococcus faecalis. Description: Antimicrobial activity against Enterococcus faecalis ATCC 29212 after 24 hrs by broth microdilution method. The settings on record: ATCC 29212, 24 h. It counts as functional. In outline: as §1
Assay [4] concerns Saccharomyces cerevisiae. Description: Antimicrobial activity against Saccharomyces cerevisiae BY4741 after 24 hrs by broth microdilution method. It counts as functional. The settings on record: BY4741, 24 h.
Assay [5] relates to Candida albicans. The assay can be described thus: Antimicrobial activity against Candida albicans […] after 24 hrs by broth microdilution method. It is filed as functional.
Assay [6] relates to Nakaseomyces glabratus. Description: Antimicrobial activity against Candida glabrata ATCC 9984 after 24 hrs by broth microdilution method. It is filed as functional. The settings on record: ATCC 9984, 24 h.
The test system of assay [7] is Staphylococcus aureus. Description: Antimicrobial activity against methicillin-sensitive Staphylococcus aureus ATCC 25923 after 24 hrs by broth microdilution method. The settings on record: ATCC 25923, 24 h.

By MIC is commonly meant the least concentration at which growth counts as inhibited. For the molecule `C=C(C)C(O)Cc1c(O)c(C(=O)C(C)CC)c(O)c2c1oc1c(C(=O)C(C)CC)c(O)c(CC=C(C)C)c(O)c12` (configuration not stated) [ACHYROFURAN], the MIC is more than 128 µM in assay [1]; less than 1 µM in assay [2]; 2 µM (≈ 1.11 µg/mL) in assay [3]; more than 128 µM in assay [4]; more than 128 µM in assay [5]; more than 128 µM in assay [6]. The molecule also displayed an MIC in assay [7] of less than 1 µM.

On to `CCc1oc(=O)c(Cc2c(O)c3c(c(C(=O)[C@@H](C)CC)c2O)OC(C)(C)C=C3)c(O)c1C`, for which the MIC in assay [1] was more than 128 µM; in assay [2], 64 µM (≈ 28.3 µg/mL); in assay [3] it was more than 128 µM; in assay [4], more than 128 µM; in assay [5], more than 128 µM; in assay [6], more than 128 µM. Further, inhibition of growth in assay [7] (MIC) required 64 µM (≈ 28.3 µg/mL).

For `C=C(C)[C@@H]1Cc2c(O)c(Cc3c(O)c(C)c(CC)oc3=O)c(O)c(C(=O)[C@@H](C)CC)c2O1`, the MIC is more than 128 µM in assay [1]; 64 µM (≈ 28.3 µg/mL) in assay [2]; 64 µM (≈ 28.3 µg/mL) in assay [3]; more than 128 µM in assay [4]; more than 128 µM in assay [5]; more than 128 µM in assay [6]. In addition, in assay [7], the MIC was 32 µM (≈ 14.2 µg/mL).

Consider `CCc1oc(OC)c(Cc2c(O)c(C(=O)[C@@H](C)CC)c3c(c2OC)C=CC(C)(C)O3)c(=O)c1C`, for which the MIC in assay [1], in assay [2], in assay [3] and in assay [7] was more than 128 µM in each case.

Turning to `C=C(C)C(O)Cc1c(O)c(C(=O)[C@@H](C)CC)c2oc3c4c(c(C(=O)[C@@H](C)CC)c(O)c3c2c1O)OC(C)(C)C=C4` (some centres not stated), the MIC was more than 128 µM in assay [1]; 32 µM (≈ 17.6 µg/mL) in assay [2]; 64 µM (≈ 35.2 µg/mL) in assay [3]; more than 128 µM in assay [4]; more than 128 µM in assay [5]; more than 128 µM in assay [6]. In assay [7], it took 32 µM (≈ 17.6 µg/mL) to inhibit growth (MIC).

For `CCc1oc(=O)c(Cc2c(O)c(C(=O)[C@@H](C)CC)c3c(c2OC)C=CC(C)(C)O3)c(OC)c1C`, the MIC in assay [1], in assay [2], in assay [3] and in assay [7] was more than 128 µM in each case.

For the molecule `CCc1oc(=O)c(Cc2c(O)c(CC=C(C)C)c(O)c(C(=O)[C@@H](C)CC)c2O)c(O)c1C`, the MIC in assay [1] was more than 128 µM; in assay [2], 8 µM (≈ 3.56 µg/mL); in assay [3], 64 µM (≈ 28.4 µg/mL); in assay [4], more than 128 µM; in assay [5], more than 128 µM; in assay [6], more than 128 µM. In addition, the MIC in assay [7] was 8 µM (≈ 3.56 µg/mL).

For `CCc1oc(=O)c(Cc2c(O)c(CCC(C)C)c(O)c(C(=O)[C@@H](C)CC)c2O)c(O)c1C`, the minimal inhibitory concentration (MIC) in assay [1] is more than 128 µM; in assay [2], 4 µM (≈ 1.79 µg/mL); in assay [3], 32 µM (≈ 14.3 µg/mL); in assay [7] it was 4 µM (≈ 1.79 µg/mL).

Regarding `CCc1oc(=O)c(Cc2c(O)c3c(c(C(=O)[C@@H](C)CC)c2O)OC(C(C)(C)O)C3)c(O)c1C` (some centres not stated), the MIC in assay [1], in assay [2], in assay [3] and in assay [7] was more than 128 µM each time.

As to `CCc1oc(=O)c(Cc2c(O)c3c(c(C(=O)[C@@H](C)CC)c2O)OC(C)(C)C(Br)=C3)c(O)c1C`, the MIC is more than 128 µM in assay [1], 8 µM (≈ 4.17 µg/mL) in assay [2], more than 128 µM in assay [3] and 16 µM (≈ 8.34 µg/mL) in assay [7].

For `CCc1oc(=O)c(Cc2c(OC(C)=O)c3c(c(C(=O)[C@@H](C)CC)c2OC(C)=O)OC(C)(C)C=C3)c(OC(C)=O)c1C`, the MIC in assay [1], in assay [2], in assay [3] and in assay [7] was more than 128 µM throughout.

For the molecule `CCc1oc(=O)c(Cc2c(O)c(C(=O)[C@@H](C)CC)c3c(c2O)C2OC2C(C)(C)O3)c(O)c1C` (some centres not stated), the MIC in assay [1], in assay [2], in assay [3] and in assay [7] was more than 128 µM each time.

As for `CCc1oc(=O)c(Cc2c(O)c3c(c(C(=O)[C@@H](C)CC)c2O)OC(C)(C)[C@@H](O)C3)c(O)c1C`, the MIC in assay [1], in assay [2], in assay [3], in assay [4], in assay [5] and in assay [6] was more than 128 µM in each case. For the same molecule, in assay [7], the MIC is more than 128 µM.

On to `CCc1oc(OC)c(Cc2c(O)c3c(c(C(=O)[C@@H](C)CC)c2O)OC(C)(C)C=C3)c(=O)c1C`, for which the MIC in assay [1], in assay [2], in assay [3] and in assay [7] was more than 128 µM in each case.

As for `CC1(C)S[C@@H]2[C@H](NC(=O)[C@H](N)c3ccccc3)C(=O)N2[C@H]1C(=O)O` [AMPICILLIN], the MIC in assay [1] was more than 128 µM; in assay [2], 120 µM (≈ 41.9 µg/mL); in assay [3], 8.8 µM (≈ 3.07 µg/mL); in assay [7], less than 1 µM.

For `COc1c(-c2ccccc2)oc2c(OC)c(O)cc(O)c2c1=O` [GNAPHALIIN], the MIC in assay [1], in assay [2], in assay [3], in assay [4], in assay [5] and in assay [6] was more than 128 µM each time. Further, the minimal inhibitory concentration (MIC) in assay [7] was more than 128 µM.

Consider `NC[C@H]1O[C@H](O[C@H]2[C@H](O)[C@@H](O[C@H]3O[C@H](CO)[C@@H](O)[C@H](N)[C@H]3O)[C@H](N)C[C@@H]2N)[C@H](O)[C@@H](O)[C@@H]1O` [KANAMYCIN], for which the minimal inhibitory concentration (MIC) in assay [1] was more than 128 µM; in assay [2] it was 240 µM (≈ 116 µg/mL); in assay [3], 360 µM (≈ 174 µg/mL); in assay [7], 2.8 µM (≈ 1.36 µg/mL).

For `CCc1[nH]c(=O)c(Cc2c(O)c3c(c(C(=O)[C@@H](C)CC)c2O)OC(C)(C)C=C3)c(O)c1C`, the MIC is more than 128 µM in assay [1], 32 µM (≈ 14.1 µg/mL) in assay [2], more than 128 µM in assay [3] and 32 µM (≈ 14.1 µg/mL) in assay [7].

As for `CCc1oc(=O)c(Cc2c(O)c3c(c(C(=O)[C@@H](C)CC)c2O)OC(C)(C)CC3)c(O)c1C`, the MIC in assay [1], in assay [2], in assay [3] and in assay [7] was more than 128 µM each time.
